The source made the active and inactive calls. No cut-off for these calls is given here.
Experiments:
[1] = system: Mus musculus; assay: Toxicity in mouse at 300 mg/kg, po after 1 hr; assay type: organism-based; details: in vivo
[2] = molecular target: T1, Free fatty acid receptor 4 (Homo sapiens) (UniProt Q5NUL3); assay: Agonist activity at human GPR120 expressed in CHO-FlpIn cells after 15 mins by DMR assay relative to control; assay type: cell-based
T1 sequence (whole entry): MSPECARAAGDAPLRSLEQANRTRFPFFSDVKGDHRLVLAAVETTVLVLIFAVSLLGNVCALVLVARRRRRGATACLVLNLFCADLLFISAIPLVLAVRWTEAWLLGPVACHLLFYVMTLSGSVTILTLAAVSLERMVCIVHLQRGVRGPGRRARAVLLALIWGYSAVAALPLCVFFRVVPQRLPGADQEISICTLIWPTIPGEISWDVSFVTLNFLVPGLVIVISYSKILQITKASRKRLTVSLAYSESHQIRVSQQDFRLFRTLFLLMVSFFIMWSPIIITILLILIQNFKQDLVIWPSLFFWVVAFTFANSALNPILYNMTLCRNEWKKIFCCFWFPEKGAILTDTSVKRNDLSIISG
Summary of the method: (§1)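 Cryopreserved CHO FlpIn cells stably expressing human or mouse GPR120 were seeded 48 h before assay, serum-starved for 24 h, then held 2 h in HBSS/20 mM HEPES/0.01% BSA (pH 7.4) with 0.5% DMSO. DMR was read over a 10 min baseline and for 15 min after addition. Runs were in duplicate, 10 points, 16 μM to 0.8 nM final, as % of maximal control agonist.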

[3] = Drug uptake in mouse blood at 150 mg/kg, po after 2 hrs; assay type: ADME, organism-based; details: read-out: Drug uptake
[4] = system: MDR1; assay: Efflux ratio of permeability in MDCK2-MDR1 cells at 10 uM; details: dog, MDCK-MDR1
[5] = (§2) Oral bioavailability in mouse at 5 mg/kg after 24 hrs; assay type: ADME, organism-based; details: in vivo
[6] = Clearance in mouse at 2.5 mg/kg, iv after 24 hrs; assay type: ADME, organism-based; details: in vivo
[7] = Apparent permeability across apical to basolateral side in human Caco2 cells; details: Caco-2
[8] = Drug uptake in mouse brain at 300 mg/kg, po after 1 hr; assay type: ADME, organism-based; details: read-out: Drug uptake
[9] = molecular target: 3',5'-cyclic-AMP phosphodiesterase 4D (Homo sapiens, UniProt Q08499); assay: Inhibition of phosphodiesterase 4D (unknown origin)
[10] = Ratio of unbound drug level in mouse brain to blood at 5 mg/kg administered through oral gavage after 2 hrs; details: brain/blood
[11] = molecular target: T2, Free fatty acid receptor 4 (Homo sapiens, UniProt Q5NUL3); assay: Agonist activity at human GPR120 expressed in CHO-FlpIn cells after 15 mins by DMR assay; assay type: cell-based; summary of the method: as §1
T2 sequence (Q5NUL3 whole entry): T1 sequence (whole entry)

[12] = molecular target: T3, Free fatty acid receptor 4 (Mus musculus, UniProt Q7TMA4); assay: Agonist activity at mouse GPR120 expressed in CHO-FlpIn cells after 15 mins by DMR assay; assay type: cell-based; summary of the method: as §1
T3 sequence (Q7TMA4 whole entry): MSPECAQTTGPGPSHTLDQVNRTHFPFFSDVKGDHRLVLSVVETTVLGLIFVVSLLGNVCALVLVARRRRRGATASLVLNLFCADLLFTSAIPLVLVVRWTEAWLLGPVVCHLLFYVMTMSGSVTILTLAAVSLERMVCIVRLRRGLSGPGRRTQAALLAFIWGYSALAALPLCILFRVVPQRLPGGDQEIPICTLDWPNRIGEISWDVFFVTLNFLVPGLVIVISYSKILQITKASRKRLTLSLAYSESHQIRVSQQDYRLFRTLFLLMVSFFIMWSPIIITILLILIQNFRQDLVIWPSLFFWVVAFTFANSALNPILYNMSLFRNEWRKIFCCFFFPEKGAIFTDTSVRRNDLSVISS

[13] = molecular target: Free fatty acid receptor 1 (Mus musculus) (UniProt Q76JU9); assay: Agonist activity at mouse GPR40 expressed in HEK293 cells assessed as increase in intracellular calcium level after 5 mins by FLUO-4-AM dye-based FLIPR assay relative to control; assay type: functional, cell-based
Summary of the method: (§3)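 HEK293s cells stably expressing mouse GPR40 were seeded 24 h before assay and loaded for 1 h with calcium 3/Fluo-4 AM in HBSS, 20 mM HEPES, 0.01% BSA, 2.5 mM probenecid, pH 7.4. FLIPR Tetra took 10 baseline reads, then read for 5 min after addition. Runs were in duplicate, 9 points, 100 μM to 7 nM final, as % of maximal eladic acid control.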

[14] = Drug uptake in mouse blood at 300 mg/kg, po after 1 hr; assay type: ADME, organism-based; details: read-out: Drug uptake
[15] = molecular target: Free fatty acid receptor 1 (Mus musculus, UniProt Q76JU9); assay: Agonist activity at mouse GPR40 expressed in HEK293 cells assessed as increase in intracellular calcium level after 5 mins by FLUO-4-AM dye-based FLIPR assay; assay type: functional, cell-based; summary of the method: as §3
[16] = system: Mus musculus; assay: Toxicity in mouse at 150 mg/kg, po after 2 hrs; assay type: organism-based; details: in vivo
[17] = Octanol-buffer partition coefficient, log D of the compound at pH 7.4 after 30 mins by LC-UV based shake-flask method
[18] = Protein binding in mouse plasma assessed as unbound fraction after 24 hrs by equilibrium dialysis; assay type: ADME, cell-free
[19] = molecular target: T4, Free fatty acid receptor 4 (Mus musculus) (UniProt Q7TMA4); assay: Agonist activity at mouse GPR120 expressed in CHO-FlpIn cells after 15 mins by DMR assay relative to control; assay type: cell-based; summary of the method: as §1
T4 sequence (whole entry): T3 sequence (Q7TMA4 whole entry)

[20] = Cmax in mouse at 5 mg/kg administered through oral gavage after 24 hrs; assay type: ADME, organism-based; parameters: dose 5 mg/kg, route oral; details: in vivo
[21] = Ratio of drug level in mouse brain to blood at 5 mg/kg administered through oral gavage after 2 hrs; assay type: ADME, organism-based
[22] = Volume of distribution at steady state in mouse at 2.5 mg/kg, iv after 24 hrs; assay type: ADME, organism-based; details: in vivo, read-out: Vdss
[23] = system: Mus musculus; assay: Antidiabetic activity in wild-type mouse assessed as reduction in glucose excursion at 100 mg/kg administered through oral gavage 30 mins prior to glucose challenge measured after 90 mins by OGTT relative to control; assay type: functional; parameters: scale not given: the % may be the effect or the level left
Summary of the method: (§4)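 OGTT used in-house C57BL/6J mice aged 10–11 weeks. GPR120 knockout and wild-type controls were bred in house, back-crossed onto C57BL/6J, and used at 9–10 weeks. Compound was given as a suspension: a concentrated stock was made at rt the day before and diluted on study day to the dosing concentrations.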

[24] = molecular target: Adenosine receptor A2a (Homo sapiens, UniProt P29274); assay: Inhibition of Adenosine A2A receptor (unknown origin)
[25] = Volume of distribution at steady state in mouse at 1 mg/kg, iv after 24 hrs; assay type: ADME, organism-based; details: in vivo, read-out: Vdss
[26] = system: Mus musculus; assay: Antidiabetic activity in GPR120 knockout mouse assessed as reduction in glucose excursion at 100 mg/kg administered through oral gavage 30 mins prior to glucose challenge measured after 90 mins by OGTT; assay type: functional, organism-based; summary of the method: as §4
[27] = Ratio of unbound drug level in GPR120 knockout mouse brain to blood at 100 mg/kg administered through oral gavage 30 mins prior to glucose challenge measured after 90 mins; details: in vivo, 1.5 h
[28] = Clearance in mouse at 1 mg/kg, iv after 24 hrs; assay type: ADME, organism-based; details: in vivo
[29] = Ratio of unbound drug level in wild-type mouse brain to blood at 100 mg/kg administered through oral gavage 30 mins prior to glucose challenge measured after 90 mins; details: brain/blood
[30] = system: Mus musculus; assay: Antidiabetic activity in C57BL/6J mouse assessed as reduction in glucose excursion at 100 mg/kg administered through oral gavage 30 mins prior to glucose challenge measured after 90 mins by OGTT relative to control; assay type: functional; parameters: scale not given: the % may be the effect or the level left; summary of the method: as §4
[31] = system: Mus musculus; assay: Toxicity in mouse at 50 mg/kg, po; assay type: organism-based; details: in vivo
[32] = system: Mus musculus; assay: as §2; assay type: ADME, organism-based; details: in vivo, 24 h
[33] = Drug uptake in mouse brain at 50 mg/kg, po after 2 hrs; assay type: ADME, organism-based; details: read-out: Drug uptake
[34] = Cmax in mouse blood at 50 mg/kg, po; assay type: ADME, organism-based; parameters: dose 50 mg/kg, route oral

Free fatty acid receptor 1 (Mus musculus), sequence (Q76JU9 whole entry): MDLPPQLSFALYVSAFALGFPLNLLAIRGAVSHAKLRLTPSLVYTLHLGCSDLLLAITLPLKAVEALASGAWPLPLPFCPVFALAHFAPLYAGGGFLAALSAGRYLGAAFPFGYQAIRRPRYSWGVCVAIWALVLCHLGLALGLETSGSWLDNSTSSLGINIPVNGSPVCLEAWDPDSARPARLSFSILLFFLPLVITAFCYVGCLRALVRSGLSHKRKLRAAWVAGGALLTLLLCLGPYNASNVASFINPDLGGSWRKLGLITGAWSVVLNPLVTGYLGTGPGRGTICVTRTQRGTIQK
Free fatty acid receptor 1, sequence (Q76JU9 whole entry): as above
3',5'-cyclic-AMP phosphodiesterase 4D, sequence (Q08499 whole entry): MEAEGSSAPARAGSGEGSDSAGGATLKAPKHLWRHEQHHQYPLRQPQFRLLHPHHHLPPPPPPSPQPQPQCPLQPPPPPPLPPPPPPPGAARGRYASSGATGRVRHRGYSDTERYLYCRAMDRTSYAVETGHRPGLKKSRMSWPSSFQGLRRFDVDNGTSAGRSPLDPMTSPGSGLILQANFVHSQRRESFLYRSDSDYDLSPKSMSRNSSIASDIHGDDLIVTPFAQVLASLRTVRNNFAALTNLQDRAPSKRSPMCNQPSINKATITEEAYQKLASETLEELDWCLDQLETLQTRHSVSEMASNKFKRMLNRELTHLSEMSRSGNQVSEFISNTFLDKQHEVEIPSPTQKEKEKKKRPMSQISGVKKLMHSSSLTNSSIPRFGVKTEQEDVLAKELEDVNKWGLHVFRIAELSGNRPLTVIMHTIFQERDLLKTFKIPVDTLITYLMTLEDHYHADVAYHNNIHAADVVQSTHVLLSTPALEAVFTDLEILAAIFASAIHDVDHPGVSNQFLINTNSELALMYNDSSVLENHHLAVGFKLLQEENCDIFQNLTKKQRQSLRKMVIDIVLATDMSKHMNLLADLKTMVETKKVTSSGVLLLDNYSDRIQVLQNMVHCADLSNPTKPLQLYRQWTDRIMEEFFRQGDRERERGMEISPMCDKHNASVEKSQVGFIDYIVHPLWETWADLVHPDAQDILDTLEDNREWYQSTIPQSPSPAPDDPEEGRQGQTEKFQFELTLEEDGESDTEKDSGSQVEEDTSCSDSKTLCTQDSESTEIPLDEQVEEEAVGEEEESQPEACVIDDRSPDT
Adenosine receptor A2a, sequence (P29274 whole entry): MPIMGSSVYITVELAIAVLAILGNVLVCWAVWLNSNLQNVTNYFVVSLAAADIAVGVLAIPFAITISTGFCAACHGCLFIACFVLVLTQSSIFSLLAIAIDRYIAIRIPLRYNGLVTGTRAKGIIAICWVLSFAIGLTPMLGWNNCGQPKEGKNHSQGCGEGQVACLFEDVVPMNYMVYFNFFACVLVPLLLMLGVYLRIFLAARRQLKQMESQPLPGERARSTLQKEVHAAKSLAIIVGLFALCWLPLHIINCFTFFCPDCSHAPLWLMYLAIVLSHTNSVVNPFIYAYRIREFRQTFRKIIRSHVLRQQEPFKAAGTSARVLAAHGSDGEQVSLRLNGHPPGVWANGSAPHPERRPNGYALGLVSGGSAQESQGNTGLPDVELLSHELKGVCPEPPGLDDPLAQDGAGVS

Efficacy [2] [%]	efflux ratio at 10 µM [4]	bioavailability [5] [%]	clearance [6] [mL/min/kg]	Papp A→B [7] [×10⁻⁶ cm/s]	Kp uu at 2 h [10]	EC50 [11] [nM]	EC50 [12] [nM]	Efficacy [13] [%]	EC50 [15] [µM]	logD at 0.5 h [17]	fraction unbound at 24 h [18]	Efficacy [19] [%]	Cmax [20] [µM]	Kp at 2 h [21]	Vd [22] [L/kg]	SMILES	Activity [16]	further results
102	2	126	9.3	31	0.86	470	410	1	> 100	3.8	0.0048	99	5.4	2.3	1.5	COc1nn(-c2ccccn2)c2cc(-c3ccc([C@H]4C[C@@H]4C(=O)O)cc3)ccc12	Non-Toxic	Activity [1]: Toxic; concentration at 2 h [3]: 126 µM; concentration at 1 h [8]: 207 µM; IC50 [9]: 1600 nM; concentration at 1 h [14]: 284 µM
66	2.8	131	–	76	0.14	740	1000	2	> 100	2.6	0.021	79	3.3	0.37	–	Cc1ccc(-n2nc(C)c3cnc(-c4ccc([C@H]5C[C@@H]5C(=O)O)cc4F)cc32)nc1	–	Activity [23]: 47%; Ki [24]: 1700 nM; Vd [25]: 2.4 L/kg; Activity [26]: inactive; Ratio [27]: 0.12; clearance [28]: 13 mL/min/kg; Kp uu at 1.5 h [29]: 0.12; Activity [30]: 45%
93	0.59	–	5.2	29	0.45	510	620	19	> 100	3.8	0.0053	103	8.2	2	1	COc1nn(-c2ccccn2)c2cc(-c3ccc([C@H]4C[C@@H]4C(=O)O)cc3)cc(F)c12	Toxic	Activity [31]: Non-Toxic; F [32]: 159%; concentration at 2 h [33]: 147 µM; Cmax [34]: 97 µM

— ChEMBL document CHEMBL4049430, “Indazole-6-phenylcyclopropylcarboxylic Acids as Selective GPR120 Agonists with in Vivo Efficacy” (J Med Chem, 2017)
